Data: ChEMBL document CHEMBL1139304, “Synthesis, antichagasic in vitro evaluation, cytotoxicity assays, molecular modeling and SAR/QSAR studies of a 2-phenyl-3-(1-phenyl-1H-pyrazol-4-yl)-acrylic acid benzylidene-carbohydrazide series” (Bioorg Med Chem, 2009)
The source made the active and inactive calls. No cut-off for these calls is given here.

Key:
Trypanosoma cruzi [1] = experiment: Trypanocidal activity against Trypanosoma cruzi Y in Swiss albino mouse blood after 24 hrs; type: functional, organism-based
Outline: (§1)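 Blood was drawn by cardiac puncture from Swiss albino mice infected with T. cruzi Y strain at peak parasitaemia (day 7). It was diluted with healthy mouse blood to 2.10⁶ forms/mL. Compounds from DMSO stocks were tested at 100, 250 and 500, in triplicate, at 4 °C. Parasites were counted after 24 h against infected blood with matched DMSO. IC50 was converted to molar pIC50.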

[2] = Cytotoxicity against BALB/c mouse peritoneal cavity cells at 100 ug/mL after 20 hrs by MTT assay; type: cell-based
Outline: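 Peritoneal cells came from male Balb/c mice (18–25 g). They were washed in RPMI and resuspended in RPMI with 10% FBS and antibiotics, with viable cells counted by Trypan blue. Cells at 2 × 10⁵/well were held 30 min at 37 °C, 5% CO₂, exposed to compound for 20 h, then given MTT for 4 h. Formazan was dissolved in DMSO and read at 490 nm. Viability was taken as % of control OD, with ≥5% death counted as cytotoxic.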

Trypanosoma cruzi [3] = experiment: Trypanocidal activity against Trypanosoma cruzi Y in Swiss albino mouse blood at 500 ug/mL after 24 hrs; type: functional, organism-based; outline: as §1

Compound	IC50 (Trypanosoma cruzi [1]; read-out: IC50)	IC50 (Trypanosoma cruzi [1]; read-out: pIC50 (converted))	Activity [2]	IC50 (Trypanosoma cruzi [3])	pIC50 (Trypanosoma cruzi [3])
CN(C)c1ccc(/C=N/NC(=O)/C(=C/c2cnn(-c3ccccc3)c2)c2ccc(F)cc2)cc1	890 µM	891 µM	12.2%	–	–
NNC(=O)/C(=C/c1cnn(-c2ccccc2)c1)c1ccccc1	2810 µM	2820 µM	0%	–	–
O=C(N/N=C/c1ccc(O)cc1)/C(=C/c1cnn(-c2ccccc2)c1)c1ccccc1	760 µM	759 µM	12.32%	–	–
O=C(N/N=C/c1ccccc1)/C(=C/c1cnn(-c2ccccc2)c1)c1ccc(O)cc1	1360 µM	1350 µM	9.64%	–	–
COc1ccc(/C(=C\c2cnn(-c3ccccc3)c2)C(=O)N/N=C/c2ccc(Br)cc2)cc1	930 µM	933 µM	0%	–	–
COc1ccc(/C=N/NC(=O)/C(=C/c2cnn(-c3ccccc3)c2)c2ccc(F)cc2)cc1	340 µM	339 µM	14.8%	–	–
O=C(N/N=C/c1ccccc1)/C(=C/c1cnn(-c2ccccc2)c1)c1ccccc1	190 µM	191 µM	4%	–	–
CCOc1ccc(/C=N/NC(=O)/C(=C/c2cnn(-c3ccccc3)c2)c2ccccc2)cc1	380 µM	380 µM	0%	–	–
N#Cc1ccc(/C=N/NC(=O)/C(=C/c2cnn(-c3ccccc3)c2)c2ccc(C(F)(F)F)cc2)cc1	590 µM	589 µM	0%	–	–
N#Cc1ccc(/C=N/NC(=O)/C(=C/c2cnn(-c3ccccc3)c2)c2ccc(F)cc2)cc1	50 µM	53.7 µM	0%	–	–
COc1ccc(/C=N/NC(=O)/C(=C/c2cnn(-c3ccccc3)c2)c2ccccc2)cc1	1510 µM	1510 µM	0%	–	–
CN(C)c1ccc(/C=N/NC(=O)/C(=C/c2cnn(-c3ccccc3)c2)c2ccc(Br)cc2)cc1	700 µM	708 µM	0%	–	–
COc1ccc(/C(=C\c2cnn(-c3ccccc3)c2)C(=O)N/N=C/c2ccc(C#N)cc2)cc1	1310 µM	1320 µM	14.35%	–	–
CN(C)c1ccc(/C=N/NC(=O)/C(=C/c2cnn(-c3ccccc3)c2)c2ccc(C(F)(F)F)cc2)cc1	920 µM	912 µM	23.07%	–	–
O=C(N/N=C/c1ccccc1)/C(=C/c1cnn(-c2ccccc2)c1)c1ccc(F)cc1	7830 µM	7760 µM	0%	–	–
COc1ccc(/C(=C\c2cnn(-c3ccccc3)c2)C(=O)N/N=C/c2ccc([N+](=O)[O-])cc2)cc1	980 µM	977 µM	11.22%	–	–
N#Cc1ccc(/C=N/NC(=O)/C(=C/c2cnn(-c3ccccc3)c2)c2ccccc2)cc1	1870 µM	1860 µM	0%	–	–
CSc1ccc(/C=N/NC(=O)/C(=C/c2cnn(-c3ccccc3)c2)c2ccccc2)cc1	440 µM	437 µM	22.8%	–	–
COc1ccc(/C(=C\c2cnn(-c3ccccc3)c2)C(=O)N/N=C/c2ccc(O)cc2)cc1	1420 µM	1410 µM	12.04%	–	–
O=C(N/N=C/c1ccc(Br)cc1)/C(=C/c1cnn(-c2ccccc2)c1)c1ccccc1	1500 µM	1510 µM	14.35%	–	–
O=C(N/N=C/c1ccc([N+](=O)[O-])cc1)/C(=C/c1cnn(-c2ccccc2)c1)c1ccccc1	30 µM	28.2 µM	19.4%	–	–
O=C(N/N=C/c1ccc(F)cc1)/C(=C/c1cnn(-c2ccccc2)c1)c1ccccc1	2440 µM	2450 µM	0%	–	–
O=C(N/N=C/c1ccccc1)/C(=C/c1cnn(-c2ccccc2)c1)c1ccc(Br)cc1	–	–	–	Not Active	inactive
O=C(N/N=C/c1ccc([N+](=O)[O-])cc1)/C(=C/c1cnn(-c2ccccc2)c1)c1ccc(C(F)(F)F)cc1	750 µM	741 µM	0%	–	–
O=C(N/N=C/c1ccc(Br)cc1)/C(=C/c1cnn(-c2ccccc2)c1)c1ccc(C(F)(F)F)cc1	620 µM	617 µM	0%	–	–
O=C(N/N=C/c1ccc(Cl)cc1)/C(=C/c1cnn(-c2ccccc2)c1)c1ccccc1	8590 µM	8510 µM	0%	–	–
CN(C)c1ccc(/C=N/NC(=O)/C(=C/c2cnn(-c3ccccc3)c2)c2ccccc2)cc1	200 µM	200 µM	0%	–	–
CN(C)c1ccc(/C=N/NC(=O)/C(=C/c2cnn(-c3ccccc3)c2)c2ccc(O)cc2)cc1	1880 µM	1860 µM	12.94%	–	–
